Laboratory results from ChEMBL document CHEMBL1158535, “Thiazole, oxadiazole, and carboxamide derivatives of artemisinin are highly selective and potent inhibitors of Toxoplasma gondii” (J Med Chem, 2010).
Calls of active or inactive are those of the source. No cut-off for these calls is given here.

Tests used:
[1] = Cytotoxicity against HFF after 5 days by CellTiter 96 Aqueous One Solution assay; conditions: human, HFF cells; read-out: TD50
[2] = Therapeutic index, ratio of TD50 for HFF cells to IC50 for Toxoplasma gondii F2; assay type: cell-based; conditions: human, read-out: TI
Toxoplasma gondii [3] = assay: Antiparasitic activity against Toxoplasma gondii 2F infected in HFF cells assessed as beta galactosidase activity after 5 days; assay type: functional, organism-based; conditions: 120 h
Procedure, shortened: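 HFF monolayers infected with β-galactosidase-expressing T. gondii 2F tachyzoites; compounds from final 320 μM serially diluted 0.5 log10, drug-free parasite control. After 4 days at 37°C/5% CO2, CPRG substrate added and incubated 1 more day. Absorbance 570-650 nm relative to parasite control. IC50 calculated; at least three independent experiments.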

Toxoplasma gondii [4] = assay: Antiparasitic activity against Toxoplasma gondii 2F infected in HFF cells assessed as inhibition of parasite replication at 10 uM; assay type: functional, organism-based
Procedure, shortened: (§1)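 HFF monolayers inoculated with tachyzoites, 2 h at 37°C/5% CO2, then compound (1, 5 or 10 μM) or DMSO added. Replication 24-26 h, then fixed, permeabilized, immunolabeled anti-p30 with DAPI. Parasites per vacuole (1, 2, 4, 8+) counted by eye in 10 random fields; reported as modal number/doublings.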

Toxoplasma gondii [5] = assay: Antiparasitic activity against Toxoplasma gondii 2F infected in HFF cells assessed as inhibition of parasite replication at 5 uM; assay type: functional, organism-based
Procedure, shortened: as §1

Toxoplasma gondii [6] = assay: Antiparasitic activity against Toxoplasma gondii 2F infected in HFF cells assessed as inhibition of parasite replication at 1 uM; assay type: functional, organism-based
Procedure, shortened: as §1

Compound	CC50 at 120 h [1]	selectivity ratio [2]	IC50 (Toxoplasma gondii [3])	Activity (Toxoplasma gondii [4])	Activity (Toxoplasma gondii [5])	Activity (Toxoplasma gondii [6])
CC1=C(C(=O)NCc2ccc(F)cc2)O[C@@H]2O[C@@]3(C)CC[C@H]4[C@H](C)CC[C@@H]1[C@@]24OO3	72 µM	153	0.47 µM			
C[C@@H]1CC[C@H]2[C@@H](C)C(=O)O[C@@H]3O[C@@]4(C)CC[C@@H]1[C@]32OO4 [ARTEMISININ]	≥ 320 µM	879	0.64 µM			
CC1=C(c2nc(-c3ccccc3)no2)O[C@@H]2O[C@@]3(C)CC[C@H]4[C@H](C)CC[C@@H]1[C@@]24OO3	141 µM	320	0.44 µM	Active	Active	Active
CC1=C(C(=O)NCc2cc(F)cc(F)c2)O[C@@H]2O[C@@]3(C)CC[C@H]4[C@H](C)CC[C@@H]1[C@@]24OO3	≥ 320 µM	1560	0.36 µM			
COc1cc(Cc2cnc(N)nc2N)cc(OC)c1OC [TRIMETHOPRIM]	≥ 320 µM	12	46 µM			
CCc1csc(C2=C(C)[C@@H]3CC[C@@H](C)[C@@H]4CC[C@@]5(C)OO[C@@]34[C@H](O2)O5)n1	≥ 320 µM	1410	0.4 µM			
CC1=C(c2nc(C)cs2)O[C@@H]2O[C@@]3(C)CC[C@H]4[C@H](C)CC[C@@H]1[C@@]24OO3	≥ 320 µM	1410	0.4 µM	Active	Active	Active
CC1=C(C(=O)NCc2ccc(C)cc2)O[C@@H]2O[C@@]3(C)CC[C@H]4[C@H](C)CC[C@@H]1[C@@]24OO3	169 µM	331	0.51 µM			
CC1=C(c2nc(C)no2)O[C@@H]2O[C@@]3(C)CC[C@H]4[C@H](C)CC[C@@H]1[C@@]24OO3	≥ 320 µM	669	0.84 µM			
CC1=C(c2nc(-c3ccc(C)cc3)cs2)O[C@@H]2O[C@@]3(C)CC[C@H]4[C@H](C)CC[C@@H]1[C@@]24OO3	≥ 320 µM	1610	0.35 µM			
CC1=C(c2nc(-c3ccccc3)cs2)O[C@@H]2O[C@@]3(C)CC[C@H]4[C@H](C)CC[C@@H]1[C@@]24OO3	≥ 320 µM	1650	0.34 µM	Active	Active	Active
CC1=C(c2nc(C(C)(C)C)cs2)O[C@@H]2O[C@@]3(C)CC[C@H]4[C@H](C)CC[C@@H]1[C@@]24OO3	≥ 320 µM	2250	0.25 µM	Active	Active	Active
CC1=C(C(=O)NCc2cc(Br)cc(Br)c2)O[C@@H]2O[C@@]3(C)CC[C@H]4[C@H](C)CC[C@@H]1[C@@]24OO3	≥ 320 µM	694	0.81 µM			
CC1=C(C(=O)NCc2ccc(C(F)(F)F)cc2)O[C@@H]2O[C@@]3(C)CC[C@H]4[C@H](C)CC[C@@H]1[C@@]24OO3	≥ 320 µM	1650	0.34 µM			
CCNC(=O)C1=C(C)[C@@H]2CC[C@@H](C)[C@@H]3CC[C@@]4(C)OO[C@@]23[C@H](O1)O4	259 µM	38	6.8 µM			
CNC(=O)C1=C(C)[C@@H]2CC[C@@H](C)[C@@H]3CC[C@@]4(C)OO[C@@]23[C@H](O1)O4	≥ 320 µM	37	15 µM			
CC1=C(C(=O)NCc2ccc(F)c(F)c2)O[C@@H]2O[C@@]3(C)CC[C@H]4[C@H](C)CC[C@@H]1[C@@]24OO3	78 µM	166	0.47 µM			
CC1=C(c2nc(C3CCCCC3)cs2)O[C@@H]2O[C@@]3(C)CC[C@H]4[C@H](C)CC[C@@H]1[C@@]24OO3	1.8 µM	3	0.59 µM			
CC1=C(c2nc(C)c(C)s2)O[C@@H]2O[C@@]3(C)CC[C@H]4[C@H](C)CC[C@@H]1[C@@]24OO3	38 µM	240	0.16 µM	Active	Active	Active
CSc1ccc(-c2csc(C3=C(C)[C@@H]4CC[C@@H](C)[C@@H]5CC[C@@]6(C)OO[C@@]45[C@H](O3)O6)n2)cc1	≥ 320 µM	1410	0.4 µM			
CC1=C(c2nc(-c3ccc(S(C)(=O)=O)cc3)cs2)O[C@@H]2O[C@@]3(C)CC[C@H]4[C@H](C)CC[C@@H]1[C@@]24OO3	≥ 320 µM	1340	0.42 µM			
CC1=C(C(=O)NCc2ccccc2)O[C@@H]2O[C@@]3(C)CC[C@H]4[C@H](C)CC[C@@H]1[C@@]24OO3	≥ 320 µM	839	0.67 µM			
CO[C@H]1O[C@@H]2O[C@@]3(C)CC[C@H]4[C@H](C)CC[C@@H]([C@H]1C)[C@@]24OO3 [ARTEMETHER]	≥ 320 µM	1810	0.31 µM			
CCN(CC)C(=O)C1=C(C)[C@@H]2CC[C@@H](C)[C@@H]3CC[C@@]4(C)OO[C@@]23[C@H](O1)O4	23 µM	2.1	11 µM			
CC1=C(c2nccs2)O[C@@H]2O[C@@]3(C)CC[C@H]4[C@H](C)CC[C@@H]1[C@@]24OO3	≥ 320 µM	511	1.1 µM			
CC1=C(c2ncc(C)s2)O[C@@H]2O[C@@]3(C)CC[C@H]4[C@H](C)CC[C@@H]1[C@@]24OO3	≥ 320 µM	1520	0.37 µM	Active	Active	Active
COc1ccc(-c2csc(C3=C(C)[C@@H]4CC[C@@H](C)[C@@H]5CC[C@@]6(C)OO[C@@]45[C@H](O3)O6)n2)cc1	19 µM	25	0.75 µM			
